GRIN3A LBD mod: modulates the human NR3A ligand-binding domain. NR3A LBD differential scanning fluorimetry, Tm shift; 0% = protein alone, 100% = glycine-bound protein. Tm shift relative to glycine control, % at 25 µM. actives 2.5% (n = 340,000);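 active = melting temperature shift of at least 10% of the positive control shift, at one fixed dose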
EBI2 antag: antagonists of human EBI2 receptor; EBI2 beta-arrestin recruitment, luminescence, 7a,25-OHC stimulated; AID 651636; actives 0.81% (n = 360,000); P32249; inhibition, % at 5 µM; in the data active = inhibition above about 38%;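 note: enzyme fragment complementation signal reports receptor beta-arrestin coupling in cells; 0% = agonist plus DMSO wells and 100% = wells without agonist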
Target sequence (P32249 whole entry, looked up, the tested form may be a part): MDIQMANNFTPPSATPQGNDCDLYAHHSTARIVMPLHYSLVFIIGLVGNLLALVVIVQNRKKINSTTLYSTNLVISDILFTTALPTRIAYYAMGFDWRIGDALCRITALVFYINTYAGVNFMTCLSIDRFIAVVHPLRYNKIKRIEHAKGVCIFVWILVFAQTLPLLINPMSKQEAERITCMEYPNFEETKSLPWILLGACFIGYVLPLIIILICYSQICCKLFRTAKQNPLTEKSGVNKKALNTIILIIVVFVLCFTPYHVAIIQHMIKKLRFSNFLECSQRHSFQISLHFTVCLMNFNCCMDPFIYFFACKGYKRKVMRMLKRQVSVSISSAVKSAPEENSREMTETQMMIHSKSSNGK
SENP1 FRET inh: inhibitors of human SENP1 SUMO protease catalytic domain; inhibition, % at 10 µM; recombinant SENP1 catalytic domain, CyPet-SUMO1-YPet FRET cleavage; AID 624204; actives 0.21% (n = 360,000);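 active = inhibition at least 30% at 10 µM, raw YFP signal under a set limit, fluorescence ratio 0.5 to 1.5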;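 note: 0% = enzyme with DMSO and 100% = no enzyme wells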
Target sequence (Q9P0U3 419-644 limits assumed): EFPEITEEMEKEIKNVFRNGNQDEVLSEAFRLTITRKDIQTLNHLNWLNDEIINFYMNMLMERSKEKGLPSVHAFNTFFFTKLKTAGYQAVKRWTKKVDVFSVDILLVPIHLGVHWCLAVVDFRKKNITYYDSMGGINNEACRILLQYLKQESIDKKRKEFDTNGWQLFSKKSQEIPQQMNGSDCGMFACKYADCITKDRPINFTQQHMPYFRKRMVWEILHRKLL
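System: Recombinant human SENP1 catalytic domain, His6-tagged | Incubation: Enzyme reaction for 50 min at room temperature, dark | Medium: Tris pH 8 with BME, BSA, NP40 and catalase | Also added: 25 nM SUMO1 FRET substrate | Compound: 10 µM single point, 0.5% DMSO | Measured by: FRET fluorescence in CFP and YFP emission channels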
MPTP inh: inhibitors of mitochondrial permeability transition pore | isolated mouse mitochondria, Ca2+ swelling absorbance, 30 min | inhibition, % at 10 µM | actives 1.4% (n = 360,000);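 active = inhibition of 50% or more, scaled per plate between neutral and stimulator controls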;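 note: 0% = DMSO wells given calcium and 100% = 1 mM EGTA wells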
Starred values were filed as active, the others as inactive; / = no result given. Sampled rows, rich in hits. Any-hit rate of the full collection: about 4.4%.

SMILES	GRIN3A LBD mod	EBI2 antag	SENP1 FRET inh	MPTP inh
CCOc1ccc2nc(SCC(=O)c3ccc(O)cc3O)sc2c1	16.5*	-2.5	-2.1	3.0
Nc1cc(Cl)cc2c1-c1ccc(Cl)cc1C2	23.1*	-7.5	3.9	2.1
Cc1c(C(=O)OCC(=O)Nc2ccc3c(c2)OCO3)cccc1[N+](=O)[O-]	-2.1	-6.0	-1.9	1.2
CCOc1ccc(NC(=S)N(Cc2ccc(N(C)C)cc2)Cc2ccco2)cc1	1.8	44.3*	1.3	-0.4
COc1ccc(Cl)cc1C(=O)Nc1ccc(OCC(=O)N2CCOCC2)cc1	-0.5	-9.5	2.1	-0.3
C[C@]12CC(O)C3C(CCC4=CC(=O)CC[C@@]43C)C1CCC2c1csc(-c2ccccc2)n1 (stereo partly drawn)	13.3*	2.2	1.1	1.2
O=C(Cc1ccc([N+](=O)[O-])cc1)Nc1cccc(C(=O)N2CCCC2)c1	-2.9	2.2	4.8	2.5
Cn1c(N2CCOCC2)cc(=O)n(C)c1=O	-0.4	-2.6	0.8	0.9
COc1cccc(NC(=O)CN2C(=O)CSc3ccc(S(=O)(=O)N4CCCCC4)cc32)c1	-2.3	8.6	3.6	-0.8
Oc1ccc(C[C@H]2CNC(=S)N2CC2CCCN2C[C@H](Cc2ccc(O)cc2)N2C[C@H](Cc3ccc(O)cc3)N(CC3CCCCC3)C2=S)cc1 (stereo partly drawn)	18.5*	27.6	0.4	-2.3
COc1ccc(C(=O)CNc2ccccc2Br)cc1	17.3*	10.9	0.1	-0.8
O=C(NC(=S)Nc1ccc(NC(=O)c2cccs2)cc1)c1ccco1	24.0*	-1.3	1.6	0.7
O=S(=O)(Oc1ccc(Cl)cc1)c1cccc2cccnc12	4.8	-21.9	0.5	1.4
CC(C)CN(CC(C)C)C(=S)NC1CCCCC1	2.4	5.1	0.9	-0.5
Cc1ccc(N(Cc2ccccc2)C(=O)c2cc(S(=O)(=O)N3CCOCC3)ccc2C)cc1	2.4	13.9	1.3	-2.0
CCOc1cc(/C=C(/C#N)C(=O)Nc2ccc(O)cc2)cc(Br)c1O	13.2*	3.7	5.8	0.1
CCC(=O)Nc1nc(C)c(-c2csc(Nc3ccccn3)n2)s1	25.0*	0.3	-0.9	-1.6
COC(=O)c1ccc(N=NN2CCCCCC2)cc1	17.5*	7.2	3.3	0.2
CCOC(=O)COc1ccc(Br)cc1/C=C\c1[nH]c(=O)[nH]c(=O)c1[N+](=O)[O-]	-2.0	-0.9	5.6	-3.7
O=C(Nc1nccs1)c1ccc(-c2ccc(Cl)cc2)o1	20.1*	12.9	-2.6	1.6
COc1cc(/C=C/C(=O)NC2CCCCC2)cc(OC)c1OC	-1.8	1.2	0.0	1.0
COc1cccc(S(=O)(=O)Nc2ccc(C(=O)Nc3ccncc3)cc2)c1	-15.0	-8.4	-0.8	12.9
Cc1ccc2nc(-c3ccc(NS(=O)(=O)c4ccc(F)cc4)cc3)sc2c1	30.9*	5.2	-26.1	24.7
CCOC(=O)c1c[nH]c(=S)n(-c2ccccc2)c1=O	12.9*	-2.1	1.6	-2.6
CC1C(=O)N(Cc2cn(CCC3OCCO3)nn2)CCS(=O)(=O)N1Cc1ccc(-c2ccc(Cl)c(Cl)c2)cc1 (stereo not drawn)	/	12.2	0.2	-1.7
SMILES	GRIN3A LBD mod	EBI2 antag	SENP1 FRET inh	MPTP inh
Nc1nn2c(C(F)(F)F)cc(=O)[nH]c2c1N=Nc1cccc(F)c1	21.1*	2.1	1.8	1.4
CCn1nc(C(=O)OC(C(=O)c2c[nH]c3ccccc23)c2ccccc2)c2ccccc2c1=O (stereo not drawn)	19.6*	24.8	0.4	0.6
O=C(O)c1ccccc1NS(=O)(=O)c1ccc(N/N=C/c2ccc(O)c(O)c2)c([N+](=O)[O-])c1	16.5*	6.2	1.4	6.5
COc1ccc(NC(=O)c2ccc(-c3ccc(F)cc3)o2)cc1OC	/	3.8	3.7	0.0
O=C(N/N=C/c1c[nH]c2ccccc12)c1cc(Br)ccc1O	33.9*	-2.2	-3.6	3.4
COc1cc([C@@H]2c3cc4c(cc3[C@@H](O)[C@H]3COC(=O)[C@H]23)OCO4)cc(OC)c1O[Si](C)(C)C(C)(C)C	11.4*	19.0	0.8	2.7
O=C(CSc1nnc(-c2ccc(O)cc2)o1)Nc1ccccc1	13.5*	1.1	1.7	0.3
COc1ccc(CNC(=O)C/C(C)=N/NC(=O)c2ccccc2OC)cc1	0.8	-1.5	1.7	-2.2
Cc1csc2c(N3CCN(C(=O)NC(C)(C)C)CC3)ncnc12	4.5	-9.6	2.6	18.2
O=C1c2cccc3c([N+](=O)[O-])ccc(c23)C(=O)N1c1nccs1	10.2*	15.5	-31.9	4.4
O=C(O)c1cccc(NS(=O)(=O)c2ccc(C3CCCCC3)cc2)c1	-26.4	-13.8	0.6	0.3
COc1ccc2cc(C#N)c(SCC(=O)N3CC(=O)Nc4ccccc43)nc2c1	2.1	73.8*	19.5	6.5
OC(CNCC1CCCO1)Cn1c2ccc(Cl)cc2c2cc(Cl)ccc21 (stereo not drawn)	-2.9	-14.3	0.9	3.0
CCn1c2ccccc2c2cc(NC(=O)N3CCOCC3)ccc21	-1.6	0.1	32.3*	2.1
Oc1ccc(Nc2nc(-c3ccccc3)nc3ccccc23)cc1	41.7*	-33.1	-1.6	0.9
CSc1cccc(NC(=O)CCCOc2ccc(Cl)cc2Cl)c1	20.1*	5.6	-1.0	-4.8
O=C(Nc1ccc(S(=O)(=O)N2CCOCC2)cc1)c1cc(-c2ccccc2O)n[nH]1	27.3*	18.4	0.6	46.4
Cc1ccc(C(=O)CN2C(=O)C(=O)N(Cc3ccccc3)C2=O)cc1	17.9*	15.9	-0.9	-0.9
CC1C(=O)N(c2ccc(S(=O)(=O)N(C)C)cc2)C1(/C=C/c1ccccc1)C(=O)NC1CCCC1 (stereo not drawn)	28.1*	28.0	1.9	4.6
C=CCNc1nc(Cl)nc(Nc2ccc(OCC)cc2)n1	-0.3	5.2	1.4	0.2
CCOc1cc(S(=O)(=O)Nc2ccc(CC)cc2)ccc1Cl	12.9*	-3.1	0.4	5.1
CC(=O)c1cccc(NC(=O)C(=O)Nc2cccc3ccccc23)c1	62.0*	1.3	0.2	-0.8
COc1ccc(NC(=S)Nc2cccc(Cl)c2Cl)cc1OC	0.3	7.8	-0.8	0.3
CN(C(=O)COc1ncnc2ccccc12)C1CCCCC1	0.3	-7.8	1.8	-1.4
Cc1ccnc(Nc2nc(-c3ccc(O)cc3)cs2)c1	17.9*	-7.8	2.1	5.5
Cc1cc(C)nc(N/N=C/c2ccccc2OCc2ccccc2)n1	12.2*	-8.5	-7.7	-0.7
CCCN(CCC)Cc1c(C(=O)N/N=C/c2ccc(Br)cc2)nnn1-c1nonc1N	22.0*	13.5	-1.9	18.3
COc1cc(/C=C2/C(=N)N3C=CSC3=NC2=O)ccc1OCCCOc1ccccc1C	17.8*	23.4	-82.4	1.4
Cc1cccc(NC(=O)COC(=O)c2nn(C)c(=O)c3ccccc23)c1C	-0.6	6.2	0.3	0.1

Assay outcomes deposited in PubChem BioAssay by Sanford-Burnham Center for Chemical Genomics.
